DYRK1A inh = rat Dyrk1A kinase inhibitors, primary screen, biochemical, single point, plate reader. ADP-Glo luminescence, NFATc1 peptide. inhibition, % at 12.5 µM. 0.43% of 310,000 active; in the data active = inhibition above about 50%;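 note: plate controls were vehicle with enzyme for no effect and no enzyme for full effect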
STK33 kinase inh = inhibitors of purified STK33 kinase, primary screen, biochemical, ADP-Glo luminescence, homogeneous, cell-free. Serine/threonine-protein kinase 33 (Homo sapiens), Q9BYT3. MBP phosphorylation. inhibition, % at 10 µM. 0.073% of 320,000 active. AID 2661, 2010;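 active = inhibition at or above 25%, using the most active replicate where run in duplicate; inactive = inhibition below 25%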
GSK3B inh = human GSK3beta kinase inhibitors, primary screen, biochemical, cell-free homogeneous, HTS; Glycogen synthase kinase-3 beta (Homo sapiens), P49841; 0.038% of 300,000 active; GST-GSK3beta kinase, ADP-Glo luminescence, 60 min; stronger effect = lower value; activity score (negative = inhibition), % at 10 µM; AID 2097, 2009;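 active = more than half of replicate wells score below -50%, meaning over 50% inhibition versus plate controls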;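 note: 0% = median DMSO wells and -100% = median GW8510 positive control wells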
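Test system – GST-tagged human GSK3beta kinase, cell-free · Incubation – 60 min enzyme reaction, room temperature · Signal – ADP-Glo luminescence · Also added – peptide substrate and ATP at 25 µM · Controls – DMSO neutral wells and GW8510 at 20 µM as positive · Buffer or medium – Tris/MgCl2 kinase buffer · Measure – Luminescence-derived activity versus plate DMSO and GW8510 wells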
GSK3 alpha inh = blockers of GSK3A enzyme activity – biochemical, luminescence, cell-free homogeneous, HTS, primary screen | Glycogen synthase kinase-3 alpha (Homo sapiens), P49840 | GSK-3 alpha kinase, ADP-Glo luminescence, 60 min | inhibition, % at 10 µM | 0.1% of 320,000 active;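 active = more than half of replicates show inhibition above 20%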;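 note: GST-tagged GSK-3 alpha with peptide substrate and 25 µM ATP; 0% = DMSO neutral wells and 100% = GW8510 positive control wells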
ADP-Glo artifact = ADP-Glo luciferase interference without Dyrk1A, dose response, artefact control for Dyrk1A inhibitor project, biochemical, luminescence, cherry-pick, set 02; AC50, µM (titrated, usually from 12 µM), for the others: at the top dose activity change, negative = inhibition; AID 588348, 2011; 1,300 tested, under 10 active; ADP-Glo luciferase artifact assay, no Dyrk1A; shares compounds with DYRK1A inh;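 active = fitted half-maximal dose AC50 no more than ten times the top valid tested dose, with luminescence dropping as dose rises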
* = called active by the depositor; . = no result shown; ! = a repeat was not active. The entries come from a sample that favours hits as a whole.

SMILES	DYRK1A inh	STK33 kinase inh	GSK3B inh	GSK3 alpha inh	ADP-Glo artifact
O=C(O)CC1OCC=C2CN3CCC45c6ccccc6NC4C1C2CC35 (configuration not stated)	2.6	0.0	-1.3	4.8	.
COc1cc2c(cc1O)CC1c3c(cc(O)c(OC)c3-2)CCN1C (configuration not stated)	70.0*	6.8	-1.3	13.8	11.0%
CCN(CC)CCN=Cc1c(O)n(C2CCCCCC2)c(=O)[nH]c1=O	0.1	0.9	-3.9	12.9	.
N#Cc1c(Br)n(C2OC(CO)C(O)C2O)c2ncnc(N)c12 (configuration not stated)	74.8*	.	.	.	6.8%
CC(=NCCCn1ccnc1)c1c(O)n(C2CCCCC2)c(=O)[nH]c1=O	0.5	-1.0	0.9	66.6*	.
O=c1[nH]c(=O)n(C2CCCCC2)c(O)c1C=NCCCn1ccnc1	7.4	-1.3	1.8	66.9*	.
O=C(O)CC1OCC=C2CN3CCC45C6=CC(=O)C(=O)C([N+](=O)[O-])=C6NC4C1C2CC35 (configuration not stated)	55.7*	3.9	-0.9	6.9	9.6%
O=C1CCCN1CC#CCN1CCCC1	-2.7	-0.4	1.3	-2.2	.
CC1=CC(C)CC(C)OC(=O)CC(c2ccc(O)cc2)NC(=O)C(Cc2c(Br)[nH]c3ccccc23)N(C)C(=O)C(C)NC(=O)C(C)C1 (configuration not stated)	0.8	.	.	.	.
CC(=NCCCn1ccnc1)c1c(O)n(-c2ccccc2)c(=O)[nH]c1=O	.	0.3	-11.1	22.9	.
COC(=O)C1=C(c2ccc(OC)c(OC)c2)C[C@@H]2CC[C@H]1N2C(=O)N1CCCCC1	6.6	-0.9	.	0.2	.
NC(=O)c1c(Br)n(C2OC(CO)C(O)C2O)c2ncnc(N)c12 (configuration not stated)	64.7*	.	.	.	6.5%
CCn1nc(-c2ccccc2)nc2c(=O)n(C)c(=O)nc1-2	67.9*	2.7	-32.5	19.7	.
CN1CC(C(=O)c2cccc(C(F)(F)F)c2)C(c2ccc(Cl)cc2)C1 (configuration not stated)	4.2	-0.1	-3.6	0.4	.
NC(=O)c1cn(C2OC(CO)C(O)C2O)c2ncnc(N)c12 (configuration not stated)	87.9*!	13.2	-0.4	72.1*	6.7%
Cc1nc2c(=O)n(C)c(=O)nc-2n(C)n1	75.8*	-1.5	-23.0	6.7	9.4%
N#Cc1cn(C2OC(CO)C(O)C2O)c2ncnc(N)c12 (configuration not stated)	2.2	.	.	.	.
CC1=C2C(=O)C3C(CC=C4CC(O)CCC43C)C2CCC12OC1CC(C)CNC1C2C (configuration not stated)	-2.4	-1.8	0.3	-2.8	.
COc1ccc(NC(=O)c2cn(CCC#N)nc2-c2ccc(OC)c(OC)c2)cc1	.	-0.7	-0.1	-0.8	.
CN1/C(=C\C=C\C2=[N+](C)c3ccc4ccccc4c3C2(C)C)C(C)(C)c2ccccc21	.	26.2*	.	71.3*	.
